Test results: publication PMC6203112 (International Journal of Chronic Obstructive Pulmonary …, 2018)

Columns and labels:
[1] = Study 2 Part 2: adverse events after multiple BID doses via MDDPI; type: in vivo, human; details: N=9
Procedure, shortened: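 Study 2 Part 2 used three parallel escalating cohorts of healthy men and women. Subjects inhaled test compound at 1,200, 2,000 or 2,400 µg twice daily, or placebo, for 14 days via a reservoir multi-dose dry-powder inhaler, confined from day −2 to day 15. AEs were recorded with investigator-assessed relation to study medication, as number (%) of the safety population.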

[2] = cited from earlier work
[3] = Study 1 Part 1: single ascending dose PK via SDDPI; type: in vivo; details: human, plasma, inhaled
Procedure, shortened: (§1)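 Blood was collected in lithium heparin, chilled on ice, and centrifuged at 2,000 ×g for 15 min at ~4°C. Plasma was stabilised with 1 M citric acid (100 µL per 1 mL plasma) and stored at ≤−65°C. After solid-phase extraction, samples were assayed by validated LC-MS/MS with heated electrospray and a deuterated internal standard (LLOQ 10 pg/mL). PK parameters were derived non-compartmentally.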

[4] = Study 2 Part 1: single ascending dose PK via MDDPI; type: in vivo; details: human, plasma, inhaled
Procedure, shortened: as §1

[5] = Study 1 Part 1: adverse events after single doses via SDDPI; type: in vivo, human
Procedure, shortened: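 Study 1 Part 1 used a crossover design in healthy men aged 18–55. Single inhaled doses of test compound (20–2,000 µg) or matching placebo were given via a capsule-based single-dose dry-powder inhaler. Investigators recorded each AE and its relation to study medication. Counts are number (%) of the safety population, defined as randomized subjects receiving at least one dose.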

[6] = rats and ferrets, intratracheal administration at doses compatible with those used in humans; cited from earlier work

CS(=O)(=O)Nc1ccc(C(=O)O[C@@H](Cc2c(Cl)c[n+]([O-])cc2Cl)c2ccc(OC(F)F)c(OCC3CC3)c2)cc1OCC1CC1 [CHF6001]
AE considered related to study medication ([1]; 1,200 µg BID 14 days): 4 (44.4) Number (%) of subjects | AE leading to death ([1]; 1,200 µg BID 14 days): 0 Number (%) of subjects | AE leading to withdrawal ([1]; 1,200 µg BID 14 days): 0 Number (%) of subjects | At least one AE ([1]; 1,200 µg BID 14 days): 6 (66.7) Number (%) of subjects | At least one SAE ([1]; 1,200 µg BID 14 days): 0 Number (%) of subjects | Back pain (AE) ([1]; 1,200 µg BID 14 days): 0 Number (%) of subjects | Diarrhea (AE considered related to study medication) ([1]; 1,200 µg BID 14 days): 1 (11.1) Number (%) of subjects | Flatulence (AE considered related to study medication) ([1]; 1,200 µg BID 14 days): 1 (11.1) Number (%) of subjects | Headache (AE considered related to study medication) ([1]; 1,200 µg BID 14 days): 3 (33.3) Number (%) of subjects | Headache (AE) ([1]; 1,200 µg BID 14 days): 3 (33.3) Number (%) of subjects | Nausea (AE considered related to study medication) ([1]; 1,200 µg BID 14 days): 0 Number (%) of subjects | Parosmia (AE considered related to study medication) ([1]; 1,200 µg BID 14 days): 0 Number (%) of subjects | Severe AE ([1]; 1,200 µg BID 14 days): 0 Number (%) of subjects | AE leading to death ([1]; 2,000 µg BID 14 days): 0 Number (%) of subjects | AE leading to withdrawal ([1]; 2,000 µg BID 14 days): 0 Number (%) of subjects | At least one AE ([1]; 2,000 µg BID 14 days): 5 (55.6) Number (%) of subjects | At least one SAE ([1]; 2,000 µg BID 14 days): 0 Number (%) of subjects | Back pain (AE) ([1]; 2,000 µg BID 14 days): 3 (33.3) Number (%) of subjects | Diarrhea (AE considered related to study medication) ([1]; 2,000 µg BID 14 days): 0 Number (%) of subjects | Flatulence (AE considered related to study medication) ([1]; 2,000 µg BID 14 days): 0 Number (%) of subjects | Headache (AE considered related to study medication) ([1]; 2,000 µg BID 14 days): 2 (22.2) Number (%) of subjects | Headache (AE) ([1]; 2,000 µg BID 14 days): 2 (22.2) Number (%) of subjects | Nausea (AE considered related to study medication) ([1]; 2,000 µg BID 14 days): 0 Number (%) of subjects | Parosmia (AE considered related to study medication) ([1]; 2,000 µg BID 14 days): 0 Number (%) of subjects | Severe AE ([1]; 2,000 µg BID 14 days): 1 (11.1) Number (%) of subjects | AE considered related to study medication ([1]; 2,400 µg BID 14 days): 1 (11.1) Number (%) of subjects | AE leading to death ([1]; 2,400 µg BID 14 days): 0 Number (%) of subjects | AE leading to withdrawal ([1]; 2,400 µg BID 14 days): 1 (11.1) Number (%) of subjects | At least one AE ([1]; 2,400 µg BID 14 days): 7 (77.8) Number (%) of subjects | At least one SAE ([1]; 2,400 µg BID 14 days): 0 Number (%) of subjects | Back pain (AE) ([1]; 2,400 µg BID 14 days): 5 (55.6) Number (%) of subjects | Diarrhea (AE considered related to study medication) ([1]; 2,400 µg BID 14 days): 0 Number (%) of subjects | Flatulence (AE considered related to study medication) ([1]; 2,400 µg BID 14 days): 0 Number (%) of subjects | Headache (AE considered related to study medication) ([1]; 2,400 µg BID 14 days): 1 (11.1) Number (%) of subjects | Headache (AE) ([1]; 2,400 µg BID 14 days): 2 (22.2) Number (%) of subjects | Nausea (AE considered related to study medication) ([1]; 2,400 µg BID 14 days): 0 Number (%) of subjects | Parosmia (AE considered related to study medication) ([1]; 2,400 µg BID 14 days): 0 Number (%) of subjects | Severe AE ([1]; 2,400 µg BID 14 days): 0 Number (%) of subjects | systemic bioavailability ([2]; after intratracheal administration): low systemic bioavailability | bioavailability ([2]; after oral administration): very low bioavailability | elimination ([2]; following intravenous administration, predominantly via the fecal route): rapidly eliminated | half-life [3]: 30 to 45 h | AUC(0-t) ([3]; 20 ug): 0.0316 ng·h/mL | Cmax ([3]; 20 ug): 0.0189 ng/mL | half-life ([3]; 20 ug): 5.6 h | AUC(0-t) ([3]; 100 ug): 1.48 ng·h/mL | Cmax ([3]; 100 ug): 0.0638 ng/mL | half-life ([3]; 100 ug): 28.2 h | AUC(0-t) ([3]; 200 ug): 2.78 ng·h/mL | Cmax ([3]; 200 ug): 0.14 ng/mL | half-life ([3]; 200 ug): 30.1 h | AUC(0-t) ([3]; 400 ug): 5.38 ng·h/mL | Cmax ([3]; 400 ug): 0.195 ng/mL | half-life ([3]; 400 ug): 45.3 h | AUC(0-t) ([3]; 800 ug): 10.6 ng·h/mL | Cmax ([3]; 800 ug): 0.432 ng/mL | half-life ([3]; 800 ug): 26.3 h | AUC(0-t) ([3]; 1600 µg): 18 ng·h/mL | Cmax ([3]; 1600 µg): 0.73 ng/mL | half-life ([3]; 1600 µg): 27.4 h | AUC(0-t) ([3]; 2000 µg): 25.6 ng·h/mL | Cmax ([3]; 2000 µg): 0.983 ng/mL | half-life ([3]; 2000 µg): 37.3 h | Tmax [4]: 3 h | AUC(0-t) ([4]; 2400 µg): 35.2 ng·h/mL | Cmax ([4]; 2400 µg): 1.23 ng/mL | Tmax ([4]; 2400 µg): 3 h | half-life ([4]; 2400 µg): 49.1 h | AUC(0-t) ([4]; 4000 µg): 75.8 ng·h/mL | Cmax ([4]; 4000 µg): 2.55 ng/mL | Tmax ([4]; 4000 µg): 3 h | half-life ([4]; 4000 µg): 44 h | AUC(0-t) ([4]; 4800 µg): 77.4 ng·h/mL | Cmax ([4]; 4800 µg): 2.72 ng/mL | Tmax ([4]; 4800 µg): 3 h | half-life ([4]; 4800 µg): 40 h | AE considered related to study medication ([5]; single dose 20 µg, N=8): 0 Number (%) of subjects | AE leading to death ([5]; single dose 20 µg, N=8): 0 Number (%) of subjects | AE leading to withdrawal ([5]; single dose 20 µg, N=8): 0 Number (%) of subjects | At least one AE ([5]; single dose 20 µg, N=8): 1 (12.5) Number (%) of subjects | At least one SAE ([5]; single dose 20 µg, N=8): 0 Number (%) of subjects | Severe AE ([5]; single dose 20 µg, N=8): 0 Number (%) of subjects | AE considered related to study medication ([5]; single dose 100 µg, N=8): 0 Number (%) of subjects | AE leading to death ([5]; single dose 100 µg, N=8): 0 Number (%) of subjects | AE leading to withdrawal ([5]; single dose 100 µg, N=8): 0 Number (%) of subjects | At least one AE ([5]; single dose 100 µg, N=8): 0 Number (%) of subjects | At least one SAE ([5]; single dose 100 µg, N=8): 0 Number (%) of subjects | Severe AE ([5]; single dose 100 µg, N=8): 0 Number (%) of subjects | AE considered related to study medication ([5]; single dose 200 µg, N=8): 0 Number (%) of subjects | AE leading to death ([5]; single dose 200 µg, N=8): 0 Number (%) of subjects | AE leading to withdrawal ([5]; single dose 200 µg, N=8): 1 (12.5) Number (%) of subjects | At least one AE ([5]; single dose 200 µg, N=8): 3 (37.5) Number (%) of subjects | At least one SAE ([5]; single dose 200 µg, N=8): 0 Number (%) of subjects | Severe AE ([5]; single dose 200 µg, N=8): 0 Number (%) of subjects | AE considered related to study medication ([5]; single dose 400 µg, N=7): 0 Number (%) of subjects | AE leading to death ([5]; single dose 400 µg, N=7): 0 Number (%) of subjects | AE leading to withdrawal ([5]; single dose 400 µg, N=7): 0 Number (%) of subjects | At least one AE ([5]; single dose 400 µg, N=7): 2 (28.6) Number (%) of subjects | At least one SAE ([5]; single dose 400 µg, N=7): 0 Number (%) of subjects | Severe AE ([5]; single dose 400 µg, N=7): 0 Number (%) of subjects | AE considered related to study medication ([5]; single dose 800 µg, N=7): 0 Number (%) of subjects | AE leading to death ([5]; single dose 800 µg, N=7): 0 Number (%) of subjects | AE leading to withdrawal ([5]; single dose 800 µg, N=7): 0 Number (%) of subjects | At least one AE ([5]; single dose 800 µg, N=7): 3 (42.9) Number (%) of subjects | At least one SAE ([5]; single dose 800 µg, N=7): 0 Number (%) of subjects | Severe AE ([5]; single dose 800 µg, N=7): 0 Number (%) of subjects | AE considered related to study medication ([5]; single dose 1,600 µg, N=7): 0 Number (%) of subjects | AE leading to death ([5]; single dose 1,600 µg, N=7): 0 Number (%) of subjects | AE leading to withdrawal ([5]; single dose 1,600 µg, N=7): 0 Number (%) of subjects | At least one AE ([5]; single dose 1,600 µg, N=7): 2 (28.6) Number (%) of subjects | At least one SAE ([5]; single dose 1,600 µg, N=7): 0 Number (%) of subjects | Severe AE ([5]; single dose 1,600 µg, N=7): 0 Number (%) of subjects | AE considered related to study medication ([5]; single dose 2,000 µg, N=6): 0 Number (%) of subjects | AE leading to death ([5]; single dose 2,000 µg, N=6): 0 Number (%) of subjects | AE leading to withdrawal ([5]; single dose 2,000 µg, N=6): 0 Number (%) of subjects | At least one AE ([5]; single dose 2,000 µg, N=6): 0 Number (%) of subjects | At least one SAE ([5]; single dose 2,000 µg, N=6): 0 Number (%) of subjects | Severe AE ([5]; single dose 2,000 µg, N=6): 0 Number (%) of subjects | emesis or nausea [6]: no evidence of emesis or nausea
